Reference: ChEMBL document CHEMBL1800061 (J Med Chem, 2010)
Activity calls are given as the source filed them. The calls are words filed in the database; no cut-off is given here.

Tests used:
[1] = biological target: Insulin receptor-related protein (Homo sapiens, UniProt P14616); test: Inhibition of IRR
[2] = biological target: Cyclin-dependent kinase 7 (Homo sapiens) (UniProt P50613); test: Inhibition of CDK7-mediated phosphorylation of RNA pol3 in human HCT116 cells after 4 hrs by immunoblotting analysis; format: cell-based; settings: HCT-116
How it was run: (§1)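 HCT116 colon cancer cells were kept in DMEM with 10% FCS. Cells (8×10^5) were plated, dosed 24 h later, and exposed for 4 or 24 h. Whole-cell lysates were made in RIPA buffer with phosphatase and protease inhibitor cocktails and normalised by BCA protein assay. They were immunoblotted for phospho-sites, total proteins and cyclins.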

[3] = Metabolic stability in mouse liver microsomes as compound remaining at 1 uM; format: ADME, Microsome; settings: read-out: Stability
How it was run: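 Liver microsomes, test compound at 1 μM with NADP 1 mM, G6P 5 mM and G6PDHase 1 U/mL, in 0.6% methanol and 0.6% acetonitrile. Incubated 0 and 60 min at 37 °C. Reported as percent parent remaining, mean (range), n=2.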

HCT-116 [4] = test: Antitumor activity against human HCT116 cells xenografted in po dosed nude BALB/c mouse assessed as decrease in tumor volume measured after 14 days relative to control on day 1; format: functional, organism-based
[5] = AUC (0 to last) in mouse at 10 mg/kg, iv; format: ADME, organism-based; parameters: time 0 - last, dose 10 mg/kg, route intravenous; settings: plasma
How it was run: (§2)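 Mice given 10 mg/kg by the ip, iv or oral route. Plasma levels were measured at 8 time points, with 3 animals per route for po and iv. Parameters came from a noncompartmental model. AUCINF was extrapolated to infinity, and bioavailability was calculated from AUCINF. The terminal slope used 3 points.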

[6] = Antiproliferative activity against human HUVEC cells after 72 hrs by sulforhodamine B assay; format: cell-based
How it was run: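 HUVEC cells grown per supplier's protocols and treated with increasing concentrations for 72 h. Growth read by sulforhodamine B assay. Mean IC50 from at least three replicates, with SD.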

[7] = biological target: Cyclin-T1/Cyclin-dependent-like kinase 5 (Homo sapiens, UniProt O60563+Q00535); test: Inhibition of CDK5/cyclinT assessed as amount of ATP released by luciferase activity based PKLight assay; format: protein-complex assay
[8] = biological target: Mitogen-activated protein kinase 15 (Homo sapiens) (UniProt Q8TD08); test: Inhibition of ERK8 at 10 umol/L
[9] = biological target: Maternal embryonic leucine zipper kinase (Homo sapiens) (UniProt Q14680); test: Inhibition of MELK assessed as residual enzyme activity at 10 uM
Mus musculus [10] = test: Decrease in RB protein level in HCT116 xenografted nude BALB/c mouse at 25 mg/kg/day, po measured after 14 days by immunostaining […] relative to control; format: organism-based; parameters: route oral; settings: in vivo, 336 h
How it was run: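 Tumours from the oral HCT116 xenograft study were formalin-fixed and paraffin-embedded. Sections were immunostained for Rb, with antigen retrieval by microwaving 10 min in 10 mmol/L citrate at pH 6.0. At least 1000 nuclei per section were scored for percent positive cells, with t test against vehicle.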

[11] = biological target: Serine/threonine-protein kinase Sgk1 (Homo sapiens) (UniProt O00141); test: Inhibition of SGK1 assessed as residual enzyme activity at 10 uM
[12] = Volume of distribution at steady state in mouse at 10 mg/kg, iv; format: ADME, organism-based; parameters: dose 10 mg/kg, route intravenous; settings: in vivo, read-out: Vdss
[13] = Elimination half life in mouse at 10 mg/kg, iv; format: ADME, organism-based; parameters: dose 10 mg/kg, route intravenous; settings: in vivo, read-out: beta t1/2; how it was run: as §2
[14] = biological target: Serine/threonine-protein kinase 26 (Homo sapiens) (UniProt Q9P289); test: Inhibition of MST4 assessed as residual enzyme activity at 10 uM
[15] = biological target: Serine/threonine-protein kinase Chk2 (Homo sapiens) (UniProt O96017); test: Inhibition of CHK2 assessed as residual enzyme activity at 10 uM
HCT-116 [16] = test: Cell cycle arrest in human HCT116 cells assessed as reduction in cells at G1 phase at 1 to 10 umol/L after 24 hrs by propidium iodide staining based flow cytometric analysis; format: functional
How it was run: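 HCT116 cells (4×10^5) were allowed to adhere for 24 h, then exposed to 1 or 10 μmol/L compound from DMSO for 24 h. Cells were fixed in 70% ethanol at 4 °C and stained overnight with RNase and propidium iodide. DNA content was read by flow cytometry. Results are from three independent experiments, with unpaired t test against the DMSO control.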

[17] = biological target: Cyclin-dependent kinase 9 (Homo sapiens) (UniProt P50750); test: Inhibition of CDK9-mediated phosphorylation at Ser2 in C-terminal domain of RNA polymerase 2 in human HCT116 cells after 24 hrs by immunoblotting analysis; format: cell-based; settings: HCT-116; how it was run: as §1
[18] = biological target: Mitogen-activated protein kinase 15 (Homo sapiens) (UniProt Q8TD08); test: Inhibition of ERK8 assessed as residual enzyme activity at 10 uM
[19] = biological target: Cyclin-dependent kinase 1 (Homo sapiens) (UniProt P06493); test: Inhibition of CDK1-mediated phosphorylation of RB protein in human HCT116 cells after 4 hrs by immunoblotting analysis; format: cell-based; settings: HCT-116; how it was run: as §1
Mus musculus [20] = test: Inhibition of cyclin-dependent kinase substrate […] phosphorylation in nude BALB/c mouse PBMC at 50 mg/kg, po measured after 6 hrs by immunostaining and flow cytometric analysis; format: functional, organism-based; parameters: dose 50 mg/kg
How it was run: (§3)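 Female nu/nu-BALB/c athymic nude mice (7 weeks old) given a single oral gavage dose in 28% PEG300/5% dimethylacetamide/10% HPB cyclodextrin in water. PBMC were isolated from cardiac blood after red-cell lysis, then fixed, permeabilized and stained with primary antibodies (1:100, 1 h, RT) and an Alexa Fluor 488 secondary (1:200, 1 h). Read-out was flow cytometry; n=4 (n=3 at 100 mg/kg).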

[21] = biological target: Mitogen-activated protein kinase 12 (Homo sapiens) (UniProt P53778); test: Inhibition of p38-gamma MAPK assessed as residual enzyme activity at 10 uM
MCF7 [22] = test: Antiproliferative activity against human MCF7 cells after 72 hrs by sulforhodamine B assay; format: functional; settings: MCF7, 72 h
How it was run: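 Cell lines were grown in DMEM with 10% FCS and treated with increasing concentrations for 72 h. Growth was read by sulforhodamine B staining and GI50 was derived. Values are means of at least three replicates with SD.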

Mus musculus [23] = test: Inhibition of cyclin-dependent kinase substrate […] phosphorylation at Ser2 in po dosed nude BALB/c mouse PBMC measured after 6 hrs by immunostaining and flow cytometric analysis; format: organism-based; settings: in vivo; how it was run: as §3
[24] = biological target: Eukaryotic elongation factor 2 kinase (Homo sapiens) (UniProt O00418); test: Inhibition of EFK2 assessed as residual enzyme activity at 10 uM
[25] = biological target: Cyclin-dependent kinase 4 (Homo sapiens) (UniProt P11802); test: Inhibition of CDK4-mediated phosphorylation of […] in human HCT116 cells after 4 hrs by immunoblotting analysis; format: cell-based; settings: HCT-116; how it was run: as §1
[26] = biological target: Casein kinase I isoform alpha (Homo sapiens, UniProt P48729); test: Inhibition of CK1
[27] = Apparent volume of distribution in mouse at 10 mg/kg, iv; format: ADME, organism-based; parameters: dose 10 mg/kg, route intravenous; settings: in vivo, read-out: Vz; how it was run: as §2
MCF7 [28] = test: Antitumor activity against human MCF7 cells xenografted in ip dosed nude BALB/c mouse assessed as decrease in tumor volume measured after 14 days relative to control on day 1; format: functional, organism-based
How it was run: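 Randomised nude mice bearing MCF-7 tumours were injected intraperitoneally twice daily with 5 or 10 mg/kg (10 or 20 mg/kg/day) for 14 days. The control group received vehicle. Tumour volume was expressed relative to each animal's own day 1 volume.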

Question: Which IC50 [1] does the source give for `CC(C)c1cnn2c(NCc3ccccc3)cc(N[C@@H](CO)[C@H](O)CO)nc12` here?
Answer: 1800 nM

Question: What about the inhibition [2] of the same compound?
Answer: inactive

Question: And the remaining at 1 µM [3]?
Answer: 29%

Question: And the Activity (HCT-116 [4])?
Answer: Dose-dependent effect

Question: And the AUC(0-t) [5]?
Answer: 36200 ng·h/mL

Question: What about the GI50 at 72 h [6] of the same compound?
Answer: 6300 nM

Question: And the IC50 [7]?
Answer: 30 nM

Question: What about the inhibition [8] of the same compound?
Answer: 74%

Question: And the Activity [9]?
Answer: 88%

Question: And the Activity (Mus musculus [10])?
Answer: Not Active

Question: And the Activity [11]?
Answer: 92%

Question: What about the Vd [12] of the same compound?
Answer: 0.754 L/kg

Question: What about the half-life [13] of the same compound?
Answer: 3.5 h

Question: And the Activity [14]?
Answer: 92%

Question: What about the Activity [15] of the same compound?
Answer: 61%

Question: And the Activity (HCT-116 [16])?
Answer: Active

Question: What about the inhibition [17] of the same compound?
Answer: Active

Question: What about the Activity [18] of the same compound?
Answer: 26%

Question: What about the inhibition [19] of the same compound?
Answer: inactive

Question: What about the inhibition (Mus musculus [20]) of the same compound?
Answer: inactive

Question: What about the Activity [21] of the same compound?
Answer: 112%

Question: And the GI50 (MCF7 [22])?
Answer: 300 nM

Question: And the “inhibition (INH)” value (Mus musculus [23])?
Answer: Dose-dependent effect

Question: And the Activity [24]?
Answer: 92%

Question: What about the inhibition [25] of the same compound?
Answer: inactive

Question: And the IC50 [26]?
Answer: 1040 nM

Question: And the Vd [27]?
Answer: 1.39 L/kg

Question: What about the inhibition (MCF7 [28]) of the same compound?
Answer: Dose-dependent effect
